Key:
[1] = target: T1, 5-hydroxytryptamine receptor 1A (Rattus norvegicus, UniProt P19327); test: Displacement of [3H]-8-OH-DPAT from 5HT1A receptor in rat hippocampus homogenates after 15 mins by scintillation counting; assay type: tissue-based
T1 sequence (P19327 whole entry): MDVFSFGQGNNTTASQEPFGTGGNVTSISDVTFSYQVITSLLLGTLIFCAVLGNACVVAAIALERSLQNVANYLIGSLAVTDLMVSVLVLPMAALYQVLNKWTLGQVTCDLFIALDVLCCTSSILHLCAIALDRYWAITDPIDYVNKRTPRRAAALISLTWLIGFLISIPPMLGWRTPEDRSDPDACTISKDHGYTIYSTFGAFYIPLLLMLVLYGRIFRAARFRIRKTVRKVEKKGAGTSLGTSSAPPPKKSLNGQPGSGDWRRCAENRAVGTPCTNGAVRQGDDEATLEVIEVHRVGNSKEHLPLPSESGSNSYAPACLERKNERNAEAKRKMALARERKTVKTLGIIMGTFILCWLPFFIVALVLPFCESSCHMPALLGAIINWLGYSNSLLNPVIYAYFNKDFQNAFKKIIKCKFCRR
Summary of the method: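 Rat hippocampal membranes were prepared in 50 mM Tris–HCl pH 7.4 (35,000 g spins, 10 min at 37 °C between). Resuspended in Tris–HCl with 4 mM MgCl2, 10 mM pargyline and 0.1% ascorbate. 1 nM [3H]-8-OH-DPAT, 15 min at 37 °C, GF/B filtration. 10 μM 5-HT defined nonspecific binding. Triplicates at 7–8 concentrations (10⁻¹¹–10⁻⁴ M).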

[2] = target: 5-hydroxytryptamine receptor 2A (Homo sapiens) (UniProt P28223); test: Binding affinity to 5HT2A receptor (unknown origin) at 10 nM
Sequence of 5-hydroxytryptamine receptor 2A (Homo sapiens) (P28223 whole entry): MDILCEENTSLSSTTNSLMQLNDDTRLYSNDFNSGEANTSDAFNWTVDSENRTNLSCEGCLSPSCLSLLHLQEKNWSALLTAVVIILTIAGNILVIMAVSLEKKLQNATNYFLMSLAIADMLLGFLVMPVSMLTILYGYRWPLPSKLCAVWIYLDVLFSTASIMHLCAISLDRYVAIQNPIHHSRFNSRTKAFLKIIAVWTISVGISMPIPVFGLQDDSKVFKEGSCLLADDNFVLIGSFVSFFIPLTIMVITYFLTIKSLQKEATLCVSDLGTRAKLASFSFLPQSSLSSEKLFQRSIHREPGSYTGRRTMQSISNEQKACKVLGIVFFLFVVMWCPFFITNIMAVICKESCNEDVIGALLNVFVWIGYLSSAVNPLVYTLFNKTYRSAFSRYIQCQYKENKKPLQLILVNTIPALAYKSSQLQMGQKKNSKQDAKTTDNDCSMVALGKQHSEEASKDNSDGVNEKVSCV

[3] = target: 5-hydroxytryptamine receptor 2A (Homo sapiens) (UniProt P28223); test: Binding affinity to 5HT2A receptor (unknown origin) at 1 uM
[4] = target: T2, 5-hydroxytryptamine receptor 1A (Homo sapiens, UniProt P08908); test: Binding affinity to 5HT1A receptor (unknown origin)
T2 sequence (P08908 whole entry): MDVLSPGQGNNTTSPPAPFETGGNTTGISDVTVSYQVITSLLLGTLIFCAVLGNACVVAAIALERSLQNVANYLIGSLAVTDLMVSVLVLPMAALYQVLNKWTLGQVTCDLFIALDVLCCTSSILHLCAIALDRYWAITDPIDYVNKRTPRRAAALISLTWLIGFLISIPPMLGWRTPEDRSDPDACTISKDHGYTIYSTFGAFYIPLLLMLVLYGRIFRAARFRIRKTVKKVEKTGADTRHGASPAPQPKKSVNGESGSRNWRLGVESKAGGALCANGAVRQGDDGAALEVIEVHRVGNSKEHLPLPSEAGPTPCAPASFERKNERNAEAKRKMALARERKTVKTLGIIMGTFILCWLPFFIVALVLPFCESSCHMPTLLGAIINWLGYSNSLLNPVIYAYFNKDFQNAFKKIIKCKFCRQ

[5] = target: T3, 5-hydroxytryptamine receptor 7 (Homo sapiens, UniProt P34969); test: Binding affinity to 5HT7 receptor (unknown origin)
T3 sequence (P34969 whole entry): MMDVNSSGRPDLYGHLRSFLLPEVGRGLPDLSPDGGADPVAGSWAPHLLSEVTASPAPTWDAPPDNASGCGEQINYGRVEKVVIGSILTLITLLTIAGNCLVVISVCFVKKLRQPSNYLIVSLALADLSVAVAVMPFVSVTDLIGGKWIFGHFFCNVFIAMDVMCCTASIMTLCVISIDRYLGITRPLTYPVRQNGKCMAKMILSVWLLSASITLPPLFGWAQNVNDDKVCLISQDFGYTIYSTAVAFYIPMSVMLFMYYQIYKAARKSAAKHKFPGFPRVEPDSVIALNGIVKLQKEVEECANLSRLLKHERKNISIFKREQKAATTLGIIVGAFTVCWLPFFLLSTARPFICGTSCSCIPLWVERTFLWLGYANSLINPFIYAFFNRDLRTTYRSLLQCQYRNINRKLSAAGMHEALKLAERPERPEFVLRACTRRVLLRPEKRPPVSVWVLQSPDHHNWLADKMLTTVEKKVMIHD

[6] = target: T3, 5-hydroxytryptamine receptor 7; test: Displacement of [3H]-5-CT from cloned human 5HT7B receptor expressed in HEK293 cells after 1 hr by scintillation counting; assay type: cell-based
Summary of the method: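 HEK293 membranes stably expressing human 5-HT7b receptor, homogenized and spun twice at 35,000 g with 15 min at 37 °C between. Assay buffer was 50 mM Tris–HCl with 4 mM MgCl2, […] and 0.1% ascorbate. 0.6 nM [3H]-5-CT, 1 h at 37 °C, then filtration. 10 μM 5-HT defined nonspecific binding. Triplicates at 7–8 concentrations (10⁻¹¹–10⁻⁴ M).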

[7] = Selectivity ratio of Ki for human 5HT7B receptor to Ki for 5HT1A receptor in rat hippocampus homogenates; assay type: tissue-based
Summary of the method: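 Ratio of Ki values from two radioligand displacement assays. 5-HT1A: rat hippocampal membranes, 1 nM [3H]-8-OH-DPAT, 15 min at 37 °C, filtration. 5-HT7b: membranes from HEK293 cells stably expressing the human receptor, 0.6 nM [3H]-5-CT, 1 h at 37 °C. Both used Tris-HCl buffer with MgCl2, pargyline and ascorbate, and 10 μM 5-HT for nonspecific binding. Compounds were tested in triplicate at 7–8 concentrations (10⁻¹¹–10⁻⁴ M). Ki was derived by Cheng–Prusoff from three experiments.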

Row | Compound | Ki [1] | further results
1 | Cc1ccccc1-n1cc(CN2CC=C(c3ccccc3)CC2)c2ccccc21 | 178 nM | 
2 | COc1ccccc1N1CCN(Cc2cn(-c3ccccc3C(C)C)c3ccccc23)CC1 | 58 nM | 
3 | COc1ccccc1N1CCN(Cc2cn(-c3cccc4ccccc34)c3ccccc23)CC1 | 70 nM | inhibition [2]: 6%; inhibition [3]: 10%
4 | CCc1ccccc1-n1cc(CN2CCN(c3ccccc3)CC2)c2ccccc21 | 134 nM | 
5 | c1ccc(-c2ccc(-n3cc(CN4CCN(c5ccccc5)CC4)c4ccccc43)cc2)cc1 | 49000 nM | 
6 | COc1ccccc1-n1cc(CN2CCN(c3ccccc3)CC2)c2ccccc21 | 86 nM | 
7 | Cc1ccc(-n2cc(CN3CCN(c4ccccc4)CC3)c3ccccc32)cc1 | 332 nM | 
8 | COc1ccccc1N1CCN(Cc2ccn(-c3ccccc3C)c2)CC1 |  | Ki [4]: 41 nM; Ki [5]: 21 nM
9 | Cc1ccccc1-n1cc(CCN(C)C)c2ccccc21 | 59 nM | Ki [6]: 283 nM
10 | Cc1cccc(-n2cc(CCN(C)C)c3ccccc32)c1C | 76 nM | Ki [6]: 317 nM
11 | COc1ccccc1N1CCN(Cc2cn(-c3ccccc3C)c3ccccc23)CC1 | 15 nM | 
12 | c1ccc(N2CCN(Cc3cn(-c4cccc5ccccc45)c4ccccc34)CC2)cc1 | 545 nM | 
13 | CN(C)CCc1cn(-c2ccccc2)c2ccccc12 | 62 nM | Ratio Ki [7]: 19; Ki [6]: 1200 nM
14 | CN(C)CCc1cn(-c2cccc3ccccc23)c2ccccc12 | 144 nM | Ki [6]: 649 nM
15 | CC(C)c1ccccc1-n1cc(CN2CCN(c3ccccc3)CC2)c2ccccc21 | 118 nM | 

The remaining molecules from weak to strong by Ki [1], led by results:

Row | Ki [1] | Compound | further results
16 | 2910 nM | Cc1ccccc1-n1cc(CN2CCN(C)CC2)c2ccccc21 | 
17 | 1950 nM | c1ccc(N2CCN(Cc3cn(-c4ccc5ccccc5c4)c4ccccc34)CC2)cc1 | 
18 | 324 nM | Cc1cccc(-n2cc(CN3CCN(c4ccccc4)CC3)c3ccccc32)c1C | 
19 | 216 nM | c1ccc(N2CCN(Cc3cn(-c4ccccc4)c4ccccc34)CC2)cc1 | 
20 | 190 nM | c1ccc(N2CCN(Cc3cn(-c4cccnc4)c4ccccc34)CC2)cc1 | 
21 | 95 nM | c1ccc(N2CCN(Cc3cn(-c4ccccn4)c4ccccc34)CC2)cc1 | 
22 | 95 nM | Cc1ccccc1-n1cc(CN2CCN(c3ccccc3)CC2)c2ccccc21 | 
23 | 90 nM | Cc1cccc(-n2cc(CN3CCN(c4ccccc4)CC3)c3ccccc32)c1 | 
24 | 81 nM | FC(F)(F)c1ccccc1-n1cc(CN2CCN(c3ccccc3)CC2)c2ccccc21 | 
25 | 57 nM | Oc1ccccc1N1CCN(Cc2cn(-c3cccc4ccccc34)c3ccccc23)CC1 | 
26 | 55 nM | COc1ccccc1N1CCN(Cc2cn(-c3ccccn3)c3ccccc23)CC1 | 
27 | 36 nM | N#Cc1ccccc1-n1cc(CN2CCN(c3ccccc3)CC2)c2ccccc21 | 
28 | 17 nM | COc1ccccc1N1CCN(Cc2cn(-c3cccc(C)c3C)c3ccccc23)CC1 | inhibition [2]: 0%; inhibition [3]: 0%
29 | 17 nM | Oc1ccccc1N1CCN(Cc2cn(-c3ccccc3)c3ccccc23)CC1 | 
30 | 10 nM | COc1ccccc1N1CCN(Cc2cn(-c3ccccc3)c3ccccc23)CC1 | 

From ChEMBL document CHEMBL3120113, “New 1-arylindoles based serotonin 5-HT7 antagonists. Synthesis and binding evaluation studies” (Eur J Med Chem, 2014)
